Assay outcomes deposited in PubChem by several laboratories.
Only some compounds are listed: those with a hit (about 2.3% of all), similar ones and a draw of the others.
ROMK mod = ROMK potassium channel modulators, primary screen, cell-based, thallium flux, MLSMR library; ATP-sensitive inward rectifier potassium channel 1 (Homo sapiens), P48048; Tet-inducible ROMK, thallium flux fluorescence; actives lie on both sides; B-score at 10 µM; 2% of 130,000 active; AID 1918, 2009;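 active = signal ratio slope over the read window, or its plate-corrected B-score, at least 3 SD from the plate mean, either direction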;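 note: B-score of the F/F0 ratio slope over 7 to 12 s after thallium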
ABCB1 block = ABCB1 efflux pump inhibitors, primary screen, cell-based, multiplex, flow cytometry, ABCG2 counter-screen. 0.067% of 190,000 active. inhibition, % at 6.6 µM. CCRF-Adr cells, JC-1 efflux. AID 1326, 2008; in the data active = inhibition above about 40%;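 note: 0% = vehicle and 100% = reference inhibitor; higher value means more JC-1 retained so stronger ABCB1 efflux block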
sdo1 growth = growth rescue of sdo1-depleted yeast, primary screen, S. cerevisiae, bone marrow failure model | 0.21% of 140,000 active | AID 817, 2007 | z-score at 10 µM | S. cerevisiae sdo1-depleted JHY4D growth rescue, OD600 30 h; stronger effect = higher value; pdr5 snq2 efflux-pump mutant strain;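 active = z-score above 3 at both the 24 hr and the 30 hr optical density reads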;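 note: z-score against mean and SD of all compound wells on the same plate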
Insulin prom up = insulin promoter activators in MIN6 cells, imaging, high-content screening, mouse beta cells; MIN6 insulin promoter-GFP reporter; stronger effect = higher value; z-score at 5 µM; 0.3% of 190,000 active; AID 1625, 2009;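 active = z-score above 3 at 5 µM with at least 500 cells counted in the well; inconclusive = wells under 500 cells, flagged as cytotoxic or low count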
Autophagy mod = autophagy modulators in MEF cells, primary screen, imaging, high-content, MEF GFP-LC3. AID 463193, 2010. 0.98% of 190,000 active. MEF GFP-LC3 puncta imaging; test concentration mostly 10 µM. calls only at 10 µM (by protocol);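 active = percentage of spot-positive cells more than 3 SD above its plate mean, without a fluorescence outlier flag or 80% toxicity; inconclusive = no clear call, values can overlap the other calls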;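 note: spot-positive cell cutoff set from DMSO-treated cells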
ABCG2 block = ABCG2 efflux pump inhibitors, primary screen, multiplex with ABCB1, IgMXP3 cells, flow cytometry. Broad substrate specificity ATP-binding cassette transporter ABCG2 (Homo sapiens), Q9UNQ0. JC-1 efflux. AID 1325, 2008. 0.1% of 190,000 active. inhibition, % at 6.6 µM;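 active = inhibition above 80%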;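 note: 0% = DMSO and 100% = nicardipine control wells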
Target sequence (Q9UNQ0 whole entry, looked up): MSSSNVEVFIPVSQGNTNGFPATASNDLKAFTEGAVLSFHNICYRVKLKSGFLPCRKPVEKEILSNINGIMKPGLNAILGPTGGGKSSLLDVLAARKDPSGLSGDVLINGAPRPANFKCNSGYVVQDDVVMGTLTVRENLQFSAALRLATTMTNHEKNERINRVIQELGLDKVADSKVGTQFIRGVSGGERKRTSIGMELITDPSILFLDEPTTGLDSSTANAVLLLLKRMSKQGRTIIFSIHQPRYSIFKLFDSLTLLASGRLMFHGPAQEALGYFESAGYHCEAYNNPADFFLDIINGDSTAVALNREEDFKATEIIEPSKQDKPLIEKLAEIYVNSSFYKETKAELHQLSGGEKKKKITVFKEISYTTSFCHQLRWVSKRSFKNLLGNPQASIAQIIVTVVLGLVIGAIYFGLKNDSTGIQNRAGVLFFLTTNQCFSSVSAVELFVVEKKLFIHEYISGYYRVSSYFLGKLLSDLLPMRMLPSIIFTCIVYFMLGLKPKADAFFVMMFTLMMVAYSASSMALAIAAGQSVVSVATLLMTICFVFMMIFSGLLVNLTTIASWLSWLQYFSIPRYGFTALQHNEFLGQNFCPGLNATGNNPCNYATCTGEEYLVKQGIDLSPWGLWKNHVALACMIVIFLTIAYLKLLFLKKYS
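Assay system – ABCG2 IgMXP3 and barcoded ABCB1 CCRF-Adr cell mix · Input – 3 million cells/mL in well · Reagent – JC-1 fluorescent substrate · Compound – single test compound dose, 6.6 µM final · Timing – 10 min exposure at 25 °C with rotation, no wash · Detection – flow cytometry of retained JC-1 fluorescence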
Starred values were filed as active, the others as inactive; i = inactive; u = inconclusive; x = not tested or not shown; + = active, no number.

SMILES	ROMK mod	ABCB1 block	sdo1 growth	Insulin prom up	Autophagy mod	ABCG2 block
O=C(NCCNc1ccc([N+](=O)[O-])cc1)c1ccc(Cl)cc1	0.19	0	x	-2.2	i	7
CCOc1ccc(C2C(C#N)=C(N)N3C(=C2C#N)Sc2ccccc23)cc1 (stereo not drawn)	x	x	x	1.6	x	x
COc1ccc(OC)c(NC(=O)c2ccc3c(=O)n(CCc4ccccc4)c(=S)[nH]c3c2)c1	x	0	-0.43	0.76	+	-15
Cc1ccc(NC(=O)CSc2nc3ccccc3c(=O)n2CCCN2CCCCC2)cc1C	x	0	-0.05	-1.1	+	0
CCOc1ccc2ccccc2c1C(=O)N1CCN(c2ccccc2)CC1	0.052	0	-0.65	-0.15	+	1
Cc1ccc(-c2cc(=O)c3cc(Cl)ccc3[nH]2)cc1	x	5	x	-0.35	i	1
Cc1c(C(=O)Nc2ccc(Cl)cc2)c2ccccn2c1C(=O)c1ccc([N+](=O)[O-])cc1	1.5	3	-0.2	-0.34	+	11
CCCCC(CC)CNC(=O)C(Cc1ccccc1)NS(=O)(=O)c1ccc2c(c1)CCC(=O)N2 (stereo not drawn)	0.6	0	x	x	i	-1
Cc1nn(Cc2ccc([N+](=O)[O-])cc2)c(=O)n1-c1ccccc1Cl	0.06	1	x	-0.8	+	3
CC(C)(C)C(=O)NC(=S)NCc1ccccc1	-0.74	1	0.26	-0.51	i	3
Cc1noc(N)c1C1(O)C(=O)Nc2c(Cl)cc(Cl)cc21 (stereo not drawn)	1.7	0	x	0.04	i	1
CCOc1ccccc1NC(=O)CSc1ncnc2c1oc1ccccc12	0.51	1	0.13	-1.4	i	2
O=C1NCN(c2ccccc2)C12CCN(CCCC(c1ccc(F)cc1)c1ccc(F)cc1)CC2	-0.8	2	x	-0.77	+	0
CCOC(=O)c1cc(-c2ccccc2)sc1NC(=O)C(C)(C)C	x	0	-1.5	-0.01	i	4
COCCCNC(=O)/C(C#N)=c1\s/c(=C\c2ccccc2OC(F)F)c(=O)n1CCCOC	x	3	-0.26	1.5	i	41
CCOC(=O)c1sc(=NC(=O)CCS(=O)(=O)c2ccccc2)n(C)c1C	0.25	1	x	0.25	i	2
c1ccc(-c2cnn3c(-c4ccccc4)c(-c4ccccc4)nc3n2)cc1	x	43*	-0.83	17*	u	172*
O=C(O)c1ccccc1C(=O)N1CCN(c2cccc(Cl)c2)CC1	-0.063	1	0.41	x	i	12
CCOc1ncccc1C(=O)OCC(=O)N(CC)c1ccccc1	-0.55	0	x	0.11	+	0
C=CCC(c1ccccc1)N(C(C)=O)c1ccco1 (stereo not drawn)	-0.031	2	x	3.6*	i	5
CCN1CCc2nc3ccccc3c(C(=O)Nc3ccc(NC(C)=O)cc3)c2C1	x	x	x	-0.46	x	x
Cc1cc(C)c2cc(C(=O)Nc3ccc4c(c3)OCO4)[nH]c2c1	-0.24	x	x	-0.01	x	x
CCOC(=O)N1CCN(C(=O)c2cc(S(=O)(=O)N3CCCC3)cn2C)CC1	x	0	1.3	3*	i	0
COc1ccc(COc2cc(-c3cccc(OC)c3)nc3ccc(NC(=O)c4cccnc4)cc23)cc1	0.33	17	-0.09	x	+	22
O=C(Nc1nc(-c2cccs2)cs1)c1cc2ccccc2oc1=O	1.6*	0	-1.6	1	i	0
Cc1cc(NC(=O)c2ccccc2)n(-c2nc3ccccc3[nH]2)n1	0.51	1	x	-0.16	+	2
O=S(=O)(NCc1ccc(Cl)cc1)c1cnc[nH]1	0.52	0	-0.01	1	+	1
Brc1ccc(Oc2nsnc2N2CCOCC2)cc1	-1.2	0	-0.08	3.9*	i	2
